Activity data for 1 compound are collected here from ChEMBL document CHEMBL1152203, “New jasmonate analogues as potential anti-inflammatory agents” (Bioorg Med Chem, 2008).

In data set [1] the test system is RAW264.7. As to the kind of experiment: Antiinflammatory activity in LPS-stimulated mouse RAW264.7 cells assessed as inhibition of TNFalpha production after 24 hrs by ELISA. The class given is functional, cell-based. The essentials: (§1)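 RAW264.7 cells at 1.5 × 10^5 cells/mL, pre-incubated 18 h in 24-well plates, then stimulated with LPS (1 µg/mL) alone or with test samples for 24 h. Samples dissolved in EtOH diluted with DMEM, solvent ≤0.1% final. NO in supernatant by Griess reagent (10 min, room temperature, light protected, absorbance 540 nm); IL-6 and TNF-α by ELISA. Mean ± SD.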

Data set [2] has as its system RAW264.7. As to the kind of experiment: Cytotoxicity against LPS-stimulated mouse RAW264.7 cells at 6.25 uM after 24 hrs by MTT assay. It is filed as cell-based. As to conditions: raw264.7, 24 h. In a few lines: (§2)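 Viability of RAW264.7 cells (1.5 × 10^5 cells/mL) after 24 h exposure to LPS (1 µg/mL) plus test sample, by MTT. MTT added for 4 h, formazan dissolved in DMSO, absorbance 540 nm. Means ± SD of duplicate (50, 100 µM) or triplicate (other concentrations) experiments.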
(Formazan colour is commonly taken as a measure of viable cells.)

The test system of data set [3] is RAW264.7. As to the kind of experiment: Cytotoxicity against LPS-stimulated mouse RAW264.7 cells at 12.5 uM after 24 hrs by MTT assay. The class given is cell-based. As to conditions: raw264.7, 24 h. The essentials: as §2
The subject of data set [4] is RAW264.7. As to the kind of experiment: Antiinflammatory activity in LPS-stimulated mouse RAW264.7 cells assessed as inhibition of IL6 production at after 24 hrs by ELISA. It is filed as functional, cell-based. In a few lines: as §1
(An ELISA detects its analyte on a solid surface through an enzyme-linked reagent.)

Data set [5] relates to RAW264.7. As to the kind of experiment: Cytotoxicity against LPS-stimulated mouse RAW264.7 cells at 25 uM after 24 hrs by MTT assay. As to conditions: raw264.7, 24 h. It is filed as cell-based. The essentials: as §2
Data set [6] concerns RAW264.7. As to the kind of experiment: Antiinflammatory activity in LPS-stimulated mouse RAW264.7 cells assessed as inhibition of NO production at 30 uM after 24 hrs by Griess reagent method. It is filed as functional, cell-based. In a few lines:
(§3)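 Samples and prostaglandin references tested at 10 and 30 µM alongside LPS (1 µg/mL) in RAW264.7 cells (1.5 × 10^5 cells/mL), 24 h; NO by Griess reagent. Triplicate experiments, means ± SD.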

Data set [7] deals with RAW264.7. As to the kind of experiment: Cytotoxicity against LPS-stimulated mouse RAW264.7 cells at 10 uM after 24 hrs by MTT assay. The class given is cell-based. As to conditions: raw264.7, 24 h. In a few lines: as §2
The test system of data set [8] is RAW264.7. As to the kind of experiment: Antiinflammatory activity in LPS-stimulated mouse RAW264.7 cells assessed as inhibition of NO production at 6.25 uM after 24 hrs by Griess reagent method. The class given is functional, cell-based. The essentials: (§4)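 NO series at 3.12, 6.25 and 12.5 µM: RAW264.7 cells (1.5 × 10^5 cells/mL) co-treated with LPS (1 µg/mL) for 24 h; nitrite by Griess reagent. Means ± SD of triplicate experiments.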
For orientation: Griess reagent forms a coloured azo dye with nitrite.

The test system of data set [9] is RAW264.7. As to the kind of experiment: Antiinflammatory activity in LPS-stimulated mouse RAW264.7 cells assessed as inhibition of NO production at 3.12 uM after 24 hrs by Griess reagent method. It is filed as functional, cell-based. The essentials:
as §4

Data set [10] concerns RAW264.7. As to the kind of experiment: Antiinflammatory activity in LPS-stimulated mouse RAW264.7 cells assessed as inhibition of NO production after 24 hrs by Griess reagent method. It is filed as functional, cell-based. The essentials: as §1
For data set [11], the system named is RAW264.7. As to the kind of experiment: Cytotoxicity against LPS-stimulated mouse RAW264.7 cells at 3.12 uM after 24 hrs by MTT assay. It is filed as cell-based. Particulars: raw264.7, 24 h. The essentials:
as §2

Data set [12] has as its system RAW264.7. As to the kind of experiment: Antiinflammatory activity in LPS-stimulated mouse RAW264.7 cells assessed as inhibition of NO production at 10 uM after 24 hrs by Griess reagent method. The class given is functional, cell-based. The essentials:
as §3

Activity calls are given as the source filed them. No cut-off for these calls is given here.

Take `CC/C=C\CC1C(=O)C(Br)=CC1CC(=O)OC` (configuration not stated): the Activity result in the data set on RAW264.7 [1] was “Dose-dependent effect”; in the data set on RAW264.7 [2] it was “Non-toxic”; with RAW264.7 [3] it was “Toxic”; in the data set with RAW264.7 [4], “Dose-dependent effect”; in the data set with RAW264.7 [5], “Toxic”; in the data set with RAW264.7 [7] it was “Toxic”. The Activity result with RAW264.7 [10] is “Dose-dependent effect”; with RAW264.7 [11], “Non-toxic”. The outcome in the data set with RAW264.7 [6], with RAW264.7 [8], with RAW264.7 [9] and in the data set with RAW264.7 [12] was Active.
